Data from ChEMBL document CHEMBL1125274, “Persistent binding of fatty acyl derivatives of naltrexamine to opioid receptors” (J Med Chem, 1991).

Experiments:
[1] = target: T1, Opioid receptor (Mus musculus) (UniProt P42866+P32300+P33534); test: Binding to mouse brain membranes expressed as percentage of receptor occupancy determined from difference in specific binding of [3H]dihydromorphine obtained prewashed.; conditions: Membrane
How it was run: (§1)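 Applies to membranes washed before ligand exposure. Mouse brain membranes in Hepes buffer pH 7.4 are incubated with ligand for 30 min at 25 °C. Occupancy is taken from the reduction in specific binding of [3H]dihydromorphine (2 nM final, 20 min at 25 °C; nonspecific binding with 1 µM naltrexone) versus a ligand-free control. Mean ± SD of triplicates.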

[2] = target: T1, Opioid receptor (Mus musculus); test: Binding to mouse brain membranes expressed as percentage of receptor occupancy determined from difference in specific binding of [3H]dihydromorphine obtained after 5 wash procedures.; conditions: Membrane
How it was run: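 Ligand pretreatment of male mouse brain membranes runs 30 min at 25 °C, followed by 5 washes in Hepes buffer pH 7.4 (10 min at 37 °C each, then recentrifuged). Specific binding of 2 nM [3H]dihydromorphine (20 min at 25 °C, minus binding with 1 µM naltrexone) is compared with an identically washed ligand-free control to give percent occupancy. Triplicate, mean ± SD.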

[3] = target: T1, Opioid receptor (Mus musculus); test: Binding to mouse brain membranes expressed as percentage of receptor occupancy determined from difference in specific binding of [3H]dihydromorphine obtained after 10 wash procedures.; conditions: Membrane
How it was run: (§2)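 Male mouse brain (minus cerebellum) membranes in pH 7.4 Hepes buffer are exposed to ligand for 30 min at 25 °C, then centrifuged and washed 10 times (resuspended in Hepes, 10 min at 37 °C, recentrifuged). Pellets are labelled with 2 nM final [3H]dihydromorphine for 20 min at 25 °C; 1 µM naltrexone defines nonspecific binding. Occupancy is the loss of specific binding versus a ligand-free control treated identically, counted by scintillation. Mean ± SD of triplicates.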

[4] = target: T1, Opioid receptor (Mus musculus); test: Binding to mouse brain membranes expressed as percentage of receptor occupancy determined from difference in specific binding of [3H]dihydromorphine obtained after 3 wash procedures.; conditions: Membrane
How it was run: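 Mouse forebrain membranes in Hepes buffer, pH 7.4, are incubated with ligand for 30 min at 25 °C, then given 3 wash cycles, each a 10 min resuspension at 37 °C followed by centrifugation. Residual occupancy is measured with 2 nM [3H]dihydromorphine (20 min, 25 °C; nonspecific binding with 1 µM naltrexone) as the drop in specific binding relative to a washed control without ligand. Mean ± SD, triplicate.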

[5] = target: T1, Opioid receptor (Mus musculus); test: Binding to mouse brain membranes expressed as percentage of Opioid receptors occupancy determined from difference in specific binding of [3H]dihydromorphine obtained prewashed.; conditions: Membrane; how it was run: as §1
[6] = target: T1, Opioid receptor (Mus musculus); test: Binding to mouse brain membranes expressed as percentage of Opioid receptors occupancy determined from difference in specific binding of [3H]dihydromorphine obtained after 10 wash procedures; conditions: Membrane; how it was run: as §2
[7] = target: T1, Opioid receptor (Mus musculus); test: (§3) Inhibition of [3H]dihydromorphine binding to mouse brain membranes as percentage of Opioid receptor occupancy
[8] = target: T1, Opioid receptor (Mus musculus); test: as §3; remark: listed apart in the source

T1 sequence (P32300 whole entry, looked up): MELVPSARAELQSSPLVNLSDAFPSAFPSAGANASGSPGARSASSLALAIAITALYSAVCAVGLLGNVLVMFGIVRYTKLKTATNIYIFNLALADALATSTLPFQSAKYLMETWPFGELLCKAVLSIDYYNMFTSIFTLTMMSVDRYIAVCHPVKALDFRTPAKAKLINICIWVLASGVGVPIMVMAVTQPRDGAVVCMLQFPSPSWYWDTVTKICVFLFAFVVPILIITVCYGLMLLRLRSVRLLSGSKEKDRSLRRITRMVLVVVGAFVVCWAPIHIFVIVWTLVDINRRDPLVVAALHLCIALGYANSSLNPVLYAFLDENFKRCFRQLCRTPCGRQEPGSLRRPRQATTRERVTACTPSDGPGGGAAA
T1 sequence (P33534 whole entry, looked up): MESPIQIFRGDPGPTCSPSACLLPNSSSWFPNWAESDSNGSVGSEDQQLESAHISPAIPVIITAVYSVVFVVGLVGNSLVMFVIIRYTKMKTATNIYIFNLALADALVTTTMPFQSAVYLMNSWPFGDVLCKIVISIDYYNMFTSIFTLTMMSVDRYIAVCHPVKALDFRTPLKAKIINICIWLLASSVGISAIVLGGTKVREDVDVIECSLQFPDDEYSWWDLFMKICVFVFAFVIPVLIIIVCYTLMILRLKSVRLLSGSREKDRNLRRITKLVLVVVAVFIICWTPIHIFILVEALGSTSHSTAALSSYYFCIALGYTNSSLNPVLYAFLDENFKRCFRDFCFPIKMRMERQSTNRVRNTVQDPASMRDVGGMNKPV
T1 sequence (P42866 whole entry, looked up): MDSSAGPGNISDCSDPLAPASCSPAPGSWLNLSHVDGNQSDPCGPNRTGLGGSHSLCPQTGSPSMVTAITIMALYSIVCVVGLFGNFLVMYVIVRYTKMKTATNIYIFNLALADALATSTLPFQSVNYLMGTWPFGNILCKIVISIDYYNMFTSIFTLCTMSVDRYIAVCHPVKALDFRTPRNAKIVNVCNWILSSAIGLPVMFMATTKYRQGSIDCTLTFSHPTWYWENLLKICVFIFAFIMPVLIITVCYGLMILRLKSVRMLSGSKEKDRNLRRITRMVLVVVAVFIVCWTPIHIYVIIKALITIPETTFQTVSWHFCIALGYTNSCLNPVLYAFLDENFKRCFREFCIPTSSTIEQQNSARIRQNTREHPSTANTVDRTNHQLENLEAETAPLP

SMILES | Receptor occupancy [1] | Receptor occupancy [2] | Receptor occupancy [3] | Receptor occupancy [4] | Receptor occupancy [5] | Receptor occupancy [6] | Receptor occupancy [7] | Receptor occupancy [8]
CCCCCCCCCCCCCCCC(=O)N[C@H]1CC[C@@]2(O)[C@H]3Cc4ccc(O)c5c4[C@@]2(CCN3CC2CC2)[C@H]1O5 | 24% | 35% | 3% | 85% |  |  |  | 
CC/C=C/C/C=C/C/C=C/CCCCCCCC(=O)N[C@H]1CC[C@@]2(O)[C@H]3Cc4ccc(O)c5c4[C@@]2(CCN3CC2CC2)[C@H]1O5 |  |  |  |  | 69% | 84% | 94% | 89%
CC(=O)N[C@@H]1CC[C@@]2(O)[C@H]3Cc4ccc(O)c5c4[C@@]2(CCN3CC2CC2)[C@H]1O5 |  |  |  | 4% |  |  |  | 
CCCCCCCC/C=C/CCCCCCCC(=O)N[C@H]1CC[C@@]2(O)[C@H]3Cc4ccc(O)c5c4[C@@]2(CCN3CC2CC2)[C@H]1O5 |  |  |  |  | 42% | 21% | 98% | 54%
Oc1ccc2c3c1O[C@H]1/C(=N\N=C4/CC[C@@]5(O)[C@H]6Cc7ccc(O)c8c7[C@@]5(CCN6CC5CC5)[C@H]4O8)CC[C@@]4(O)[C@@H](C2)N(CC2CC2)CC[C@]314 |  | -1% | 2% | 35% |  |  |  | 
CC/C=C/C/C=C/C/C=C/CCCCCCCC(=O)N[C@@H]1CC[C@@]2(O)[C@H]3Cc4ccc(O)c5c4[C@@]2(CCN3CC2CC2)[C@H]1O5 |  |  |  |  | 85% | 86% | 92% | 95%
CCCCCCCCCCCCCCCCCC(=O)N[C@@H]1CC[C@@]2(O)[C@H]3Cc4ccc(O)c5c4[C@@]2(CCN3CC2CC2)[C@H]1O5 |  |  |  |  | 34% | 2% | 89% | 48%
CCCCC/C=C/C/C=C/CCCCCCCC(=O)N[C@H]1CC[C@@]2(O)[C@H]3Cc4ccc(O)c5c4[C@@]2(CCN3CC2CC2)[C@H]1O5 |  |  |  |  | 73% | 46% | 93% | 93%
CCCCCCCCCCCCCCCCCC(=O)N[C@H]1CC[C@@]2(O)[C@H]3Cc4ccc(O)c5c4[C@@]2(CCN3CC2CC2)[C@H]1O5 |  |  |  |  | 18% | 6% | 77% | 42%
CCCCCCCCCCCCCCCCCC(=O)NN[C@@H]1CC[C@@]2(O)[C@H]3Cc4ccc(O)c5c4[C@@]2(CCN3CC2CC2)[C@H]1O5 |  |  |  |  |  |  | 38% | 4%
CCCCCCCC/C=C/CCCCCCCC(=O)N[C@@H]1CC[C@@]2(O)[C@H]3Cc4ccc(O)c5c4[C@@]2(CCN3CC2CC2)[C@H]1O5 |  |  |  |  | 64% | 32% | 95% | 93%
CC/C=C/C/C=C/C/C=C/CCCCCCCC(=O)NN[C@@H]1CC[C@@]2(O)[C@H]3Cc4ccc(O)c5c4[C@@]2(CCN3CC2CC2)[C@H]1O5 |  |  |  |  |  | 38% | 93% | 46%
CCCCCCCCCCCCCCCC(=O)NN[C@@H]1CC[C@@]2(O)[C@H]3Cc4ccc(O)c5c4[C@@]2(CCN3CC2CC2)[C@H]1O5 |  |  |  |  |  |  | 33% | 2%
CC(=O)N[C@H]1CC[C@@]2(O)[C@H]3Cc4ccc(O)c5c4[C@@]2(CCN3CC2CC2)[C@H]1O5 |  |  |  | 2% |  |  |  | 
CCCCC/C=C/C/C=C/CCCCCCCC(=O)N[C@@H]1CC[C@@]2(O)[C@H]3Cc4ccc(O)c5c4[C@@]2(CCN3CC2CC2)[C@H]1O5 |  |  |  |  | 84% | 53% | 94% | 96%
CCCCCCCCCCCCCCCC(=O)N[C@@H]1CC[C@@]2(O)[C@H]3Cc4ccc(O)c5c4[C@@]2(CCN3CC2CC2)[C@H]1O5 |  |  |  |  | 38% | 2% | 93% | 58%
